Laboratory results: ChEMBL document CHEMBL1629439, “High-throughput identification of antibacterials against methicillin-resistant Staphylococcus aureus (MRSA) and the transglycosylase” (Bioorg Med Chem, 2010)
Values after ≈ are worked out from the molar mass of the structure shown.

Key:
[1] = Displacement of fluorescein-labeled moenomycin from transglycosylase at 100 uM after 30 mins by fluorescence anisotropy binding assay
[2] = Inhibition of transglycosylase assessed as inhibition of NBD- labelled lipid II polymerization at 100 uM
Outline: (§1)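 100 µM NBD-labelled lipid II incubated 30 min with full-length PBP (EC, SA or Mtb) and 10 ng/µl N-acetylmuramidase in 50 mM Tris-HCl pH 8.0, 10 mM MgCl2, 0.1% Triton X-100, 10% DMSO, 15% MeOH. Supernatant run on anion-exchange HPLC with 20 mM–0.5 M ammonium acetate gradient. Inhibition calculated from substrate peak-area percentage. IC50 determined. S. aureus strains share one SA enzyme.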

[3] = test system: Stenotrophomonas maltophilia; assay: Antimicrobial activity against Stenotrophomonas maltophilia ATCC 13637 after 18 to 24 hrs by alamar blue assay; format: functional; conditions: Stenotrophomonas maltophilia, ATCC 13637; read-out: MIC
Outline: (§2)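 Broth microdilution per NCCLS in Mueller-Hinton broth, 8-point twofold dilutions, 384-well format. Exponential-phase cells at 5 × 10^5 cells/ml incubated with compound 18–24 h at 37 °C, then 20% Alamar blue added and fluorescence read. MIC90 taken as the lowest concentration preventing at least 90% bacterial growth.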

Acinetobacter baumannii = assay: Antimicrobial activity against Acinetobacter baumannii ATCC 49139 after 18 to 24 hrs by alamar blue assay; format: functional; conditions: Acinetobacter baumannii, ATCC 49139; read-out: MIC
Outline: as §2

[4] = Inhibition of transglycosylase assessed as inhibition of NBD- labelled lipid II polymerization
Outline: as §1

[5] = test system: Mycolicibacterium smegmatis; assay: Antimicrobial activity against Mycobacterium smegmatis BCRC 11565 after 18 to 24 hrs by alamar blue assay; format: functional; conditions: Mycolicibacterium smegmatis, BCRC 11565; read-out: MIC
Outline: as §2

Staphylococcus aureus [6] = assay: Antimicrobial activity against Staphylococcus aureus ATCC 29213 after 18 to 24 hrs by alamar blue assay
Staphylococcus aureus [7] = assay: Antimicrobial activity against methicillin-resistant Staphylococcus aureus ATCC 33592 after 18 to 24 hrs by alamar blue assay; format: functional; conditions: Staphylococcus aureus, ATCC 33592; read-out: MIC
Outline: (§3)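 Broth microdilution per NCCLS standard, Mueller-Hinton broth, 8-point twofold dilutions; exponentially growing cells at 5 10^5 cells/ml with compound, 18–24 h at 37 C; 20% Alamar blue added, fluorescence read; MIC90 taken as lowest concentration preventing at least 90% growth.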

Bacillus subtilis = assay: Antimicrobial activity against Bacillus subtilis ATCC 23857 after 18 to 24 hrs by alamar blue assay; format: functional
Outline: as §2

Pseudomonas aeruginosa = assay: Antimicrobial activity against Pseudomonas aeruginosa ATCC 25619 after 18 to 24 hrs by alamar blue assay; format: functional; conditions: Pseudomonas aeruginosa, ATCC 25619; read-out: MIC
Outline: as §2

Staphylococcus aureus [8] = assay: Antimicrobial activity against methicillin-resistant Staphylococcus aureus isolate NTUH4722 after 18 to 24 hrs by alamar blue assay; format: functional
Outline: as §3

Escherichia coli = assay: Antimicrobial activity against Escherichia coli ATCC […] after 18 to 24 hrs by alamar blue assay; format: functional; conditions: Escherichia coli; read-out: MIC
Outline: as §2

Serratia marcescens = assay: Antimicrobial activity against Serratia marcescens ATCC 14756 after 18 to 24 hrs by alamar blue assay; format: functional; conditions: Serratia marcescens, ATCC 14756; read-out: MIC
Outline: as §2

Staphylococcus aureus [9] = assay: Antimicrobial activity against oxacillin- and methicillin-resistant Staphylococcus aureus isolate Sa-OXA-R2 after 18 to 24 hrs by alamar blue assay; format: functional
Outline: as §3

SMILES	inhibition [1] [%]	inhibition [2] [%]	MIC [3] [µg/mL]	MIC (Acinetobacter baumannii) [µg/mL]	IC90 [4] [µM]	MIC [5] [µg/mL]	MIC (Staphylococcus aureus [6]) [µg/mL]	MIC (Staphylococcus aureus [7]) [µg/mL]	MIC (Bacillus subtilis) [µg/mL]	MIC (Pseudomonas aeruginosa) [µg/mL]	MIC (Staphylococcus aureus [8]) [µg/mL]	MIC (Escherichia coli) [µg/mL]	MIC (Serratia marcescens) [µg/mL]	MIC (Staphylococcus aureus [9]) [µg/mL]
Cc1ccc(Nc2nc3nonc3nc2Nc2cccc(C(F)(F)F)c2)cc1Cl	90	0												
O=C(Nc1ccc(C(F)(F)F)cc1)N1CCN(c2nc(CCc3ccccc3)nc3sc4c(c23)CCCC4)CC1	90	0												
O=C(c1ccc(Cl)cc1)c1cc(NC(=O)c2cc(Br)cc(Br)c2O)ccc1Br			16 (≈ 27.2 µM)	16 (≈ 27.2 µM)	100	0.5 (≈ 0.85 µM)	≤ 2	≤ 2	< 0.03	16 (≈ 27.2 µM)	≤ 0.03	8 (≈ 13.6 µM)	16 (≈ 27.2 µM)	≤ 0.03
CCn1cc(C(=O)O)c(=O)c2cc(F)c(N3CCN(C(=O)c4cccc(C)c4)CC3)cc21	93	0												
Cc1ccc(C(C)C)c(Oc2ccc(Cl)cc2NC(=O)c2cc(Cl)cc(Cl)c2O)c1			16 (≈ 34.4 µM)	16 (≈ 34.4 µM)	50	0.5 (≈ 1.08 µM)	1 (≈ 2.15 µM)	0.25 (≈ 0.538 µM)	< 0.03	16 (≈ 34.4 µM)	≤ 0.03	8 (≈ 17.2 µM)	16 (≈ 34.4 µM)	≤ 0.03
O=C(Nc1cc(S(=O)(=O)c2ccc(Cl)cc2)ccc1Cl)c1cc(I)cc(I)c1O			16 (≈ 23.7 µM)	16 (≈ 23.7 µM)	100	0.5 (≈ 0.742 µM)	8 (≈ 11.9 µM)	8 (≈ 11.9 µM)	< 0.03	16 (≈ 23.7 µM)	≤ 0.03	8 (≈ 11.9 µM)	16 (≈ 23.7 µM)	≤ 0.03
Cc1ccc(-c2cc(C(=O)Oc3cccc(C)c3)no2)cc1	96	0												
Cc1ccc(C(C)C)cc1Oc1ccc(Cl)cc1NC(=O)c1cc(Cl)ccc1O			16 (≈ 37.2 µM)	16 (≈ 37.2 µM)	100	0.5 (≈ 1.16 µM)	0.5 (≈ 1.16 µM)	0.5 (≈ 1.16 µM)	< 0.03	16 (≈ 37.2 µM)	≤ 0.03	8 (≈ 18.6 µM)	16 (≈ 37.2 µM)	≤ 0.03
O=C(c1ccc(NC(=O)c2cc(Br)cc(Br)c2O)c(Cl)c1)c1cccs1			16 (≈ 31 µM)	16 (≈ 31 µM)	> 100	0.5 (≈ 0.97 µM)	4 (≈ 7.76 µM)	4 (≈ 7.76 µM)	< 0.03	16 (≈ 31 µM)	≤ 0.03	8 (≈ 15.5 µM)	16 (≈ 31 µM)	≤ 0.03
O=C(Nc1cc(Cl)ccc1Oc1ccc(Cl)c2ccccc12)c1cc(Cl)cc(Br)c1O			16 (≈ 29.8 µM)	16 (≈ 29.8 µM)	100	0.5 (≈ 0.93 µM)	8 (≈ 14.9 µM)	16 (≈ 29.8 µM)	< 0.03	16 (≈ 29.8 µM)	≤ 0.03	8 (≈ 14.9 µM)	16 (≈ 29.8 µM)	≤ 0.03
Cc1ccc(C(C)C)c(Oc2ccccc2NC(=O)c2cc(Br)cc(Br)c2O)c1			16 (≈ 30.8 µM)	16 (≈ 30.8 µM)	50	0.5 (≈ 0.963 µM)	1 (≈ 1.93 µM)	4 (≈ 7.7 µM)	< 0.03	16 (≈ 30.8 µM)	≤ 0.03	8 (≈ 15.4 µM)	16 (≈ 30.8 µM)	≤ 0.03
